Data published in ChEMBL document CHEMBL1135423, “Acyl-protected hydroxylamines as spin label generators for EPR brain imaging” (J Med Chem, 2002).

Tests used:
Type in all cases: ADME, organism-based
[1] = species: Mus musculus; assay: Biodistribution of compound (total concentration of both oxidized and reduced forms) in liver; conditions: in vivo
How it was run: (§1)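 Female C3H HenMTV⁻ mice (6-8 weeks old, 22-25 g; three per time point) got one i.p. injection of 500 µL of 40 mM compound. They were euthanized at 10 or 60 min. Organs and blood were excised and homogenized separately in ice-cold PBS. One half of each homogenate received K₃[Fe(CN)₆] (final 1 mM) to oxidize hydroxylamine. Total nitroxide plus hydroxylamine was quantified by EPR signal intensity.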

[2] = species: Mus musculus; assay: Biodistribution of compound (oxidized form) in spleen tissue; conditions: in vivo
How it was run: (§2)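 In female C3H HenMTV⁻ mice (6-8 weeks, 22-25 g; three per time point), compound was injected ip as 500 µL of 40 mM solution. Animals were killed 10 or 60 min later. Brain, heart, liver, kidney, spleen and blood were removed and each homogenized in ice-cold PBS. Nitroxide (oxidized form) was quantified by EPR signal intensity in the half of each homogenate not treated with ferricyanide.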

[3] = test system: Mus musculus; assay: Biodistribution of compound (oxidized form) in heart tissue, animals were sacrificed 60 minutes after dosing, in DMSO; conditions: in vivo, 1 h; how it was run: as §2
[4] = test system: Mus musculus; assay: Biodistribution of compound (total concentration of both oxidized and reduced forms) in blood tissues, animals were sacrificed 60 minutes after dosing, in DMSO; conditions: in vivo, 1 h; how it was run: as §1
[5] = test system: Mus musculus; assay: Biodistribution of compound (total concentration of both oxidized and reduced forms) in brain tissues, animals were sacrificed 60 minutes after dosing, in DMSO; conditions: in vivo, 1 h; how it was run: as §1
[6] = test system: Mus musculus; assay: Biodistribution of compound (total concentration of both oxidized and reduced forms) in heart tissues, animals were sacrificed 60 minutes after dosing, in DMSO; conditions: in vivo, 1 h; how it was run: as §1
[7] = test system: Mus musculus; assay: Biodistribution of compound (total concentration of both oxidized and reduced forms) in liver tissues, animals were sacrificed 60 minutes after dosing, in DMSO; conditions: in vivo, 1 h; how it was run: as §1
[8] = species: Mus musculus; assay: Biodistribution of compound (total concentration of both oxidized and reduced forms) in spleen; conditions: in vivo; how it was run: as §1
[9] = species: Mus musculus; assay: Biodistribution of compound (total concentration of both oxidized and reduced forms) in brain tissues; conditions: in vivo; how it was run: as §1
[10] = species: Mus musculus; assay: Biodistribution of compound (oxidized form) in kidney tissue; conditions: in vivo; how it was run: as §2
[11] = species: Mus musculus; assay: Biodistribution of compound (total concentration of both oxidized and reduced forms) in kidney; conditions: in vivo; how it was run: as §1
[12] = species: Mus musculus; assay: Biodistribution of compound (oxidized form) in heart tissue of mice; conditions: in vivo; how it was run: as §2
[13] = test system: Mus musculus; assay: Biodistribution of compound (oxidized form) in kidney tissue, animals were sacrificed 60 minutes after dosing, in DMSO; conditions: in vivo, 1 h; how it was run: as §2
[14] = species: Mus musculus; assay: Biodistribution of compound (total concentration of both oxidized and reduced forms) in heart tissues; conditions: in vivo; how it was run: as §1
[15] = species: Mus musculus; assay: Biodistribution of compound (oxidized form) in brain tissue of mice; conditions: in vivo; how it was run: as §2
[16] = test system: Mus musculus; assay: Biodistribution of compound (oxidized form) in brain tissue, animals were sacrificed 60 minutes after dosing, in DMSO; conditions: in vivo, 1 h; how it was run: as §2
[17] = test system: Mus musculus; assay: Biodistribution of compound (oxidized form) in blood tissues, animals were sacrificed 60 minutes after dosing, in DMSO; conditions: in vivo, 1 h; how it was run: as §2
[18] = species: Mus musculus; assay: Biodistribution of compound (total concentration of both oxidized and reduced forms) in blood; conditions: in vivo; how it was run: as §1
[19] = species: Mus musculus; assay: Biodistribution of compound (oxidized form) in blood tissue; conditions: in vivo; how it was run: as §2
[20] = test system: Mus musculus; assay: Biodistribution of compound (oxidized form) in liver tissues, animals were sacrificed 60 minutes after dosing, in DMSO; conditions: in vivo, 1 h; how it was run: as §2
[21] = test system: Mus musculus; assay: Biodistribution of compound (oxidized form) in spleen tissues, animals were sacrificed 60 minutes after dosing, in DMSO; conditions: in vivo, 1 h; how it was run: as §2
[22] = test system: Mus musculus; assay: Biodistribution of compound (total concentration of both oxidized and reduced forms) in spleen tissues, animals were sacrificed 60 minutes after dosing in DMSO; conditions: in vivo, 1 h; how it was run: as §1
[23] = species: Mus musculus; assay: Biodistribution of compound (oxidized form) in liver tissue; conditions: in vivo; how it was run: as §2
[24] = test system: Mus musculus; assay: Biodistribution of compound (total concentration of both oxidized and reduced forms) in kidney tissues, animals were sacrificed 60 minutes after dosing in DMSO; conditions: in vivo, 1 h; how it was run: as §1

Question: With `CC(=O)OCOC(=O)C1CC(C)(C)N(OC(C)=O)C1(C)C` (centres undefined) as the compound, how does the Biodistribution [1] read?
Answer: The Biodistribution was 250 nM (g of tissue)-1.

Question: And the Biodistribution [2]?
Answer: Its Biodistribution is 40 nM (g of tissue)-1.

Question: And the Biodistribution [3]?
Answer: Its Biodistribution is 5 nM (g of tissue)-1.

Question: And the Biodistribution [4]?
Answer: The Biodistribution was 400 nM (g of tissue)-1.

Question: And the Biodistribution [5]?
Answer: Its Biodistribution is 0 nM (g of tissue)-1.

Question: And the Biodistribution [6]?
Answer: The Biodistribution was 250 nM (g of tissue)-1.

Question: And the Biodistribution [7]?
Answer: The Biodistribution was 250 nM (g of tissue)-1.

Question: And the Biodistribution [8]?
Answer: The Biodistribution was 750 nM (g of tissue)-1.

Question: And the Biodistribution [9]?
Answer: Its Biodistribution is 0 nM (g of tissue)-1.

Question: And the Biodistribution [10]?
Answer: The Biodistribution was 50 nM (g of tissue)-1.

Question: What about the Biodistribution [11] of the same compound?
Answer: The Biodistribution was 2500 nM (g of tissue)-1.

Question: What about the Biodistribution [12] of the same compound?
Answer: The Biodistribution was 10 nM (g of tissue)-1.

Question: And the Biodistribution [13]?
Answer: Its Biodistribution is 40 nM (g of tissue)-1.

Question: What about the Biodistribution [14] of the same compound?
Answer: The Biodistribution was 250 nM (g of tissue)-1.

Question: What about the Biodistribution [15] of the same compound?
Answer: Its Biodistribution is 0 nM (g of tissue)-1.

Question: And the Biodistribution [16]?
Answer: The Biodistribution was 0 nM (g of tissue)-1.

Question: What about the Biodistribution [17] of the same compound?
Answer: Its Biodistribution is 20 nM (g of tissue)-1.

Question: And the Biodistribution [18]?
Answer: Its Biodistribution is 750 nM (g of tissue)-1.

Question: What about the Biodistribution [19] of the same compound?
Answer: The Biodistribution was 50 nM (g of tissue)-1.

Question: And the Biodistribution [20]?
Answer: The Biodistribution was 20 nM (g of tissue)-1.

Question: What about the Biodistribution [21] of the same compound?
Answer: The Biodistribution was 20 nM (g of tissue)-1.

Question: What about the Biodistribution [22] of the same compound?
Answer: The Biodistribution was 150 nM (g of tissue)-1.

Question: And the Biodistribution [23]?
Answer: The Biodistribution was 100 nM (g of tissue)-1.

Question: And the Biodistribution [24]?
Answer: The Biodistribution was 2500 nM (g of tissue)-1.
